# Experiments:
# Colon cell line = assay: In vitro inhibition of cell growth in human colon cell line.; format: functional, cell-based
# Summary of the method: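 SW620 colon cells grown and tested in RPMI-1640 with 10% FBS. Serially diluted compound was placed in wells, cells were seeded straight onto it, and solvent blanks were included. After 72 h, cells were fixed with cold TCA (10% final) for 1 h at 4 °C, stained 30 min with 0.4% SRB in 1% acetic acid, and bound dye was solubilized in 10 mM Tris base, pH 10.5.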
# Neuronal cell line = assay: In vitro inhibition of cell growth in human neuronal cell line.; format: functional, cell-based
# Plasmodium falciparum [1] = assay: Inhibitory activity against chloroquine-sensitive Plasmodium falciparum D6 (CDC/Sierra Leone I); format: functional, organism-based
# Summary of the method: (§1)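 Drug stocks in DMSO, diluted 400-fold into RPMI 1640 with 25 mM Hepes, 32 mM NaHCO3 and 10% Albumax I, then 2-fold serial dilutions (over 11 concentrations). Parasites exposed 48 h at 37 °C under 5% O2/5% CO2/90% N2, then [3H]hypoxanthine added for a further 18 h. Uptake counted by scintillation; IC50 from nonlinear regression logistic dose-response fit.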
# Plasmodium falciparum [2] = assay: Inhibitory activity against chloroquine-resistant Plasmodium falciparum W-2 Indochina III; format: functional, organism-based; summary of the method: as §1
SMILES,IC50 (Colon cell line) [µg/mL],IC50 (Neuronal cell line) [µg/mL],IC50 (Plasmodium falciparum [1]) [µg/mL],IC50 (Plasmodium falciparum [2]) [µg/mL]
COC(=O)/C(=C/Cn1c(-c2ccccc2)ncc(NC(=O)OCc2ccccc2)c1=O)COC(=O)c1ccc([N+](=O)[O-])cc1,7.6,1.75,0.024,0.024
COC(=O)/C(=C/[C@H](C)NC(=O)Cn1c(-c2ccccc2)ncc(NC(=O)OCc2ccccc2)c1=O)COC(C)=O,1.6,1.1,0.009,0.01
COC(=O)/C(=C/Cn1c(-c2ccccc2)ncc(NC(=O)OCc2ccccc2)c1=O)CO,> 50,0.95,0.016,0.017
COC(=O)/C(=C/Cn1c(-c2ccccc2)ncc(NC(=O)N2CCN(C(C)=O)CC2)c1=O)COC(C)=O,> 50,13.8,0.017,0.018
COC(=O)/C(=C/Cn1c(-c2ccccc2)ncc(NC(=O)OCc2ccccc2)c1=O)COC(C)=O,> 50,0.92,0.017,0.017
COC(=O)/C(=C/Cn1c(-c2ccccc2)ncc(NC(=O)OCc2ccccc2)c1=O)COC(=O)c1ccccc1,13.5,2.6,0.027,0.028

# Reference: ChEMBL document CHEMBL1135533, “Synthesis and in vitro studies of novel pyrimidinyl peptidomimetics as potential antimalarial therapeutic agents” (J Med Chem, 2002)
